Experimental data from ChEMBL document CHEMBL3098012, “A novel tamoxifen derivative, ridaifen-F, is a nonpeptidic small-molecule proteasome inhibitor” (Eur J Med Chem, 2014).
The source made the active and inactive calls. The rule behind the calls is not given here.

What was measured:
HL-60 = assay: Cytotoxicity against […] human HL60 cells after 48 hrs by MTT assay; assay type: functional; conditions: HL-60, 48 h
In short: (§1)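 HEK293 (DMEM) or HL-60 (IMDM) cells, each with 10% FBS plus penicillin/streptomycin, seeded 5×10^3 cells/well in duplicate. Exposed 48 h to compound at […]. MTT reduction read as 560/750 nm absorbance ratio after HCl/2-propanol extraction. CyT50 from inhibition curve; means of triplicate.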

[1] = Cytotoxicity against ER-negative HEK293 cells after 48 hrs by MTT assay; assay type: cell-based; conditions: human; in short: as §1
[2] = molecular target: T1, Proteasome Macropain subunit MB1 (Homo sapiens, UniProt P28074); assay: Inhibition of chymotrypsin-like activity of human 20S proteasome beta 5 subunit assessed as hydrolysis of succinyl-LLVY-AMC fluorogenic substrate measured for 1 hr by fluorometric analysis
T1 sequence (P28074 whole entry): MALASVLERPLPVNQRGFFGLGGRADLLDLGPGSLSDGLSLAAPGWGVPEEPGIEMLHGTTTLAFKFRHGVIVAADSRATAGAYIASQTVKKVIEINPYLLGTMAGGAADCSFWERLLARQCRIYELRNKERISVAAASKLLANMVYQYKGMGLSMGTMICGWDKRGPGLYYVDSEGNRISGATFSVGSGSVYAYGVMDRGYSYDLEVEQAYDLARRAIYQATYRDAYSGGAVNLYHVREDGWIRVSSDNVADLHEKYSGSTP
In short: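 Purified human 20S proteasome (0.1 µg) incubated at 37 °C with 50 µM succinyl-LLVY-AMC (CT-L) or 20 µM Z-LLE-AMC (PGPH) and compound at 0.01–10 µM in 25 mM HEPES, 0.5 mM EDTA, 0.03% SDS. IC50 taken from inhibition curve; means of three experiments.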

Homo sapiens [3] = species on record: Homo sapiens; assay: Inhibition of calpain (unknown origin) at >10 uM
Homo sapiens [4] = species on record: Homo sapiens; assay: Inhibition of cathepsin (unknown origin) at >10 uM

SMILES | CC50 (HL-60) [µM] | CC50 at 48 h [1] [µM] | IC50 [2] [µM] | inhibition (Homo sapiens [3]) | inhibition (Homo sapiens [4])
CCCCCC(CCCCC)=C(c1ccc(OCCN2CCCCCC2)cc1)c1ccc(OCCN2CCCCCC2)cc1 | > 30 | 14.5 | > 10 | – | –
c1cc(C2(c3ccc(OCCN4CCCCCC4)cc3)CCCCC2)ccc1OCCN1CCCCCC1 | > 30 | 17.5 | 1.94 | – | –
CCC(=C(c1ccc(OCCN2CCOCC2)cc1)c1ccc(OCCN2CCOCC2)cc1)c1ccccc1 | – | – | 7.19 | inactive | inactive
CCC=C(c1ccc(OCCN2CCCCCC2)cc1)c1ccc(OCCN2CCCCCC2)cc1 | 22.6 | 26.7 | 1.46 | – | –
CCC(=C(c1ccc(OCCCN2CCCC2)cc1)c1ccc(OCCCN2CCCC2)cc1)c1ccccc1 | – | – | > 10 | inactive | inactive
CC(=C(c1ccc(OCCN2CCCCCC2)cc1)c1ccc(OCCN2CCCCCC2)cc1)c1ccccc1 | 6.87 | 18.9 | 0.9 | – | –
c1ccc(C(=C(c2ccc(OCCN3CCCCCC3)cc2)c2ccc(OCCN3CCCCCC3)cc2)C2CCCCC2)cc1 | > 30 | > 30 | > 10 | – | –
CCCC(CCC)=C(c1ccc(OCCN2CCCCCC2)cc1)c1ccc(OCCN2CCCCCC2)cc1 | > 30 | > 30 | 3.38 | – | –
CCC(=C(c1ccc(OCCN(CC)CC)cc1)c1ccc(OCCN(CC)CC)cc1)c1ccccc1 | – | – | > 10 | inactive | inactive
CCC(=C(c1ccc(OCCCN(C)C)cc1)c1ccc(OCCCN(C)C)cc1)c1ccccc1 | – | – | > 10 | inactive | inactive
CCC(=C(c1ccc(OCCN2CCCC2)cc1)c1ccc(OCCN2CCCC2)cc1)c1ccccc1 | – | – | 6.56 | inactive | inactive
CC(C)=C(c1ccc(OCCN2CCCCCC2)cc1)c1ccc(OCCN2CCCCCC2)cc1 | 10.7 | 11.1 | 1.66 | – | –
O=C(c1ccc(OCCN2CCCCCC2)cc1)c1ccc(OCCN2CCCCCC2)cc1 | > 30 | 13.9 | 1.65 | – | –
CC(c1ccc(OCCN2CCCCCC2)cc1)c1ccc(OCCN2CCCCCC2)cc1 | 21.4 | 8.12 | 0.8 | – | –
c1cc(C(=C2CCCC2)c2ccc(OCCN3CCCCCC3)cc2)ccc1OCCN1CCCCCC1 | 20.1 | 26.2 | 2.7 | – | –
CCCCCCC(CCCCCC)=C(c1ccc(OCCN2CCCCCC2)cc1)c1ccc(OCCN2CCCCCC2)cc1 | > 30 | > 30 | > 10 | – | –
CCC(=C(c1ccc(OCCN2CCCCC2)cc1)c1ccc(OCCN2CCCCC2)cc1)c1ccccc1 | – | – | > 10 | inactive | inactive
CCC(CC)=C(c1ccc(OCCN2CCCCCC2)cc1)c1ccc(OCCN2CCCCCC2)cc1 | 8.87 | 6.02 | 1.57 | – | –
C=C(c1ccc(OCCN2CCCCCC2)cc1)c1ccc(OCCN2CCCCCC2)cc1 | 10.7 | 9.8 | 1.04 | – | –
CCCCC(CCCC)=C(c1ccc(OCCN2CCCCCC2)cc1)c1ccc(OCCN2CCCCCC2)cc1 | 25.3 | > 30 | > 10 | – | –
CCCC(=C(c1ccc(OCCN2CCCCCC2)cc1)c1ccc(OCCN2CCCCCC2)cc1)c1ccccc1 | 4.3 | 26.8 | 1.37 | – | –
c1cc(C(=C2CCCCC2)c2ccc(OCCN3CCCCCC3)cc2)ccc1OCCN1CCCCCC1 | 11.7 | 12.5 | 2.19 | – | –
CC(C)(c1ccc(OCCN2CCCCCC2)cc1)c1ccc(OCCN2CCCCCC2)cc1 | 17.6 | 7.61 | 0.75 | – | –
CC(O)(c1ccc(OCCN2CCCCCC2)cc1)c1ccc(OCCN2CCCCCC2)cc1 | 7.06 | 22.7 | 1.66 | – | –
